Results from article PMC7474130 (Journal of Pharmaceutical Analysis, 2020).
Where two headings read alike, the source gives them in different places.

Tests used:
[1] = format: in vivo, Male Sprague-Dawley (SD) rats; conditions: for Cmax / half-life: male, Sprague-Dawley, rat, po, 6.8 g/kg
Outline: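 Untreated male SD rats (220 ± 20 g; six) were housed at 25 ± 3 °C and 45 ± 5% humidity with free access to food and water. Plasma was analysed by UHPLC-Q-Orbitrap-MS (IS, 1/concentration2-weighted calibration), with non-compartmental analysis.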

[2] = format: in vivo, Male Sprague-Dawley (SD) rats; conditions: plasma; for AUC0-t / AUC0-∞: IM rats, oral ZSS aqueous extract 6.8 g/kg, mean ± SD, n = 6; for Cmax / Tmax / half-life: male, Sprague-Dawley, rat, po, 6.8 g/kg
Outline: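 Male SD rats (220 ± 20 g) made insomniac with PCPA 400 mg/kg i.p. daily for three days (suspended in 0.5% CMC-Na); six rats. Plasma (3500 × g, 10 min, 4 °C) was held at −80 °C. Analysis used UHPLC-Q-Orbitrap-MS with internal standards and non-compartmental parameters.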

[3] = Stability of analytes in rat plasma under different storage conditions; format: in vitro ADME
Outline: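 Blank rat plasma spiked at three QC concentrations, five replicates each. Plasma (100 μL) was precipitated with three volumes of acetonitrile plus IS, vortexed 5 min, centrifuged at 13,000 × g for 10 min at 4 °C, then dried under nitrogen. It was reconstituted in initial mobile phase and re-centrifuged. Extracts were held in the auto-sampler at 4 °C, then 3 μL injected. Quantitation used analyte/IS peak-area ratios on a 1/concentration2-weighted linear calibration.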

[4] = NC rats, oral ZSS aqueous extract 6.8 g/kg, plasma, mean ± SD, n = 6
[5] = extracted plasma QC samples, 4 °C for 12 h (auto-sampler), high QC level
[6] = extracted plasma QC samples, 4 °C for 12 h (auto-sampler), low QC level
[7] = extracted plasma QC samples, 4 °C for 12 h (auto-sampler), middle QC level
[8] = rat plasma, Frozen for 30 days (−80 °C), high QC level
[9] = rat plasma, Frozen for 30 days (−80 °C), low QC level
[10] = rat plasma, Frozen for 30 days (−80 °C), middle QC level
[11] = rat plasma, Three freeze-thaw cycles, high QC level
[12] = rat plasma, Three freeze-thaw cycles, low QC level
[13] = rat plasma, Three freeze-thaw cycles, middle QC level

Row | AUC0-t [1, 4] | AUC0-∞ [1, 4] | Cmax ([1]; plasma) | half-life ([1]; plasma) | AUC0-t [2] | AUC0-∞ [2] | Cmax [2] | Tmax [2] | half-life [2] | Stability, Accuracy (RE, %) [3, 5] | Stability, Accuracy (RE, %) [3, 6] | Stability, Accuracy (RE, %) [3, 7] | Stability, Accuracy (RE, %) [3, 8] | Stability, Accuracy (RE, %) [3, 9] | Stability, Accuracy (RE, %) [3, 10] | Stability, Accuracy (RE, %) [3, 11] | Stability, Accuracy (RE, %) [3, 12] | Stability, Accuracy (RE, %) [3, 13] | Structure (SMILES) | also measured
1 | 1.08 ± 0.30 μg/L･h | 1.13 ± 0.27 μg/L･h | 1.98 ± 0.82 ng/mL | 27 ± 10.2 min | 0.91 ± 0.26 μg/L･h | 0.93 ± 0.28 μg/L･h | 2.48 ± 0.98 ng/mL | 13.8 ± 5.4 min | 24.6 ± 16.8 min | 7.71% | 14.88% | 3.35% | −1.99% | 14.76% | 9.58% | 8.75% | 11.85% | 9.48% | COc1cc2c(cc1O)C(Cc1ccc(O)cc1)NCC2 (stereo not drawn) [Coclaurine, coclaurine] | Tmax [1, 4]: 16.2 ± 5.4 min
2 | 54.56 ± 21.90 μg/L･h | 69.51 ± 28.52 μg/L･h | 40.6 ± 12.7 ng/mL | 190 ± 118 min | 45.13 ± 24.46 μg/L･h | 51.87 ± 23.75 μg/L･h | 35.1 ± 13.7 ng/mL | 12 ± 4.2 min | 161 ± 76.8 min | 11.25% | −4.56% | −11.99% | 9.01% | −14.77% | 0.05% | 8.06% | −5.49% | 5.31% | COc1ccc2c(c1O)-c1c(O)c(OC)cc3c1[C@H](C2)[N+](C)(C)CC3 [Magnoflorine, magnoflorine] | 
3 |  |  |  |  |  |  |  |  |  |  |  |  |  |  |  |  |  |  | COc1cc2oc(-c3ccc(O)cc3)cc(=O)c2c(O)c1[C@@H]1O[C@H](CO)[C@@H](O)[C@H](O)[C@H]1O [swertisin] | concentration in rat plasma ([1]; after oral administration of ZSS aqueous extract): too low for detection; content in bile and feces ([1]; after oral administration of ZSS aqueous extract, data not open): high content
